Source: ChEMBL document CHEMBL2311339, “Identification of GZD824 as an orally bioavailable inhibitor that targets phosphorylated and nonphosphorylated breakpoint cluster region-Abelson (Bcr-Abl) kinase and overcomes clinically acquired mutation-induced resistance against imatinib” (J Med Chem, 2013)
The source made the active and inactive calls. The rule behind the calls is not given here.

Legend:
[1] = Cytotoxicity against mouse BA/F3 cells expressing BCR-ABL F486S mutant assessed as growth inhibition after 72 hrs by CCK-8 assay; details: BaF3, 72 h
[2] = molecular target: Tyrosine-protein kinase ABL1 (Homo sapiens, UniProt P00519, E255K); experiment: Inhibition of human recombinant ABL1 E255K mutant expressed in insect cells after 30 mins by FRET assay; format: cell-based
K562 [3] = experiment: Cytotoxicity against human K562 cells expressing BCR-ABL assessed as growth inhibition after 72 hrs by CCK-8 assay; format: functional, cell-based; details: K562, 72 h
Procedure, shortened: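 Log-phase human leukemia cells were seeded at about 3000 cells/well and treated 24 h later for 72 h. CCK-8 was then incubated with the cells for 3 h and read as OD450 − OD650. Viability was normalized to vehicle wells and cell-free blanks, and IC50 taken as the mean of three experiments.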

[4] = Volume of distribution at steady state in rat at 5 mg/kg, iv; format: ADME, organism-based; parameters: dose 5 mg/kg, route intravenous; details: in vivo, read-out: Vdss
Procedure, shortened: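 Test compound given to rats as its bismesylate salt in a single dose, 5 mg/kg iv or 25 mg/kg by mouth. Plasma drug levels were monitored after dosing, and PK parameters including Vss were reported per route.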

[5] = molecular target: Fibroblast growth factor receptor (Homo sapiens) (UniProt P22607+P11362+P22455+P21802); experiment: Binding affinity to FGFR (unknown origin) at 10 nM after 2 hrs by FRET assay; format: protein assay
Caco-2 = experiment: Efflux ratio of permeability from […] in human Caco2 cells; format: ADME, cell-based
[6] = Cytotoxicity against mouse BA/F3 cells expressing BCR-ABL E255V mutant assessed as growth inhibition after 72 hrs by CCK-8 assay; details: BaF3, 72 h
[7] = Mean residence time in rat at 25 mg/kg, po; format: ADME, organism-based; parameters: dose 25 mg/kg, route oral; details: in vivo
Procedure, shortened: (§1)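 Bismesylate salt given to rats as a single iv dose of 5 mg/kg or a single oral dose of 25 mg/kg. Plasma drug levels were followed over time to derive the PK parameters. The 12 h and 24 h plasma levels come from the oral 25 mg/kg dose.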

[8] = molecular target: Serine/threonine-protein kinase B-raf (Homo sapiens) (UniProt P15056); experiment: Binding affinity to BRAF (unknown origin) at 10 nM after 2 hrs by FRET assay
Serine/threonine-protein kinase B-raf (Homo sapiens), sequence (P15056 whole entry): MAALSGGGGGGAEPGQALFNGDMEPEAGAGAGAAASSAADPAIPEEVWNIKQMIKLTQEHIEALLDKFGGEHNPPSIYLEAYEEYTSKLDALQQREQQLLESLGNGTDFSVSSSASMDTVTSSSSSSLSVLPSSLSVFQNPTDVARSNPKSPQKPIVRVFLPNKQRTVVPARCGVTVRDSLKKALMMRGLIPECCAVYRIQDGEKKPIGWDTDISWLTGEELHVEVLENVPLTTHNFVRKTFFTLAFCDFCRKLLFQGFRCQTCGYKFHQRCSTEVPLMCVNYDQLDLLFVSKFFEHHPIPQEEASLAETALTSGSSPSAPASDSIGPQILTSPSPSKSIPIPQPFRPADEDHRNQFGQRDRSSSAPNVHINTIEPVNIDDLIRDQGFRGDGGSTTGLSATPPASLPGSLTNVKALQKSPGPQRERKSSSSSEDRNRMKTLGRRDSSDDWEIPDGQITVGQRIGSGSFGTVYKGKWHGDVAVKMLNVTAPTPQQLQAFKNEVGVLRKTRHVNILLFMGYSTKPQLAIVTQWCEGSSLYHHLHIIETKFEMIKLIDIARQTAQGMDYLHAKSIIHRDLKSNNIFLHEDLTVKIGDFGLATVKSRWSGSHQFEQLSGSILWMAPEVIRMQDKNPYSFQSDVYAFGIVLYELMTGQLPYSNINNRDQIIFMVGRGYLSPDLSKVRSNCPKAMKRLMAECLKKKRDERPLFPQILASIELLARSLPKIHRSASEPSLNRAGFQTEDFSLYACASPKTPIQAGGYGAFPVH

cells [9] = details: Mus musculus, BaF3, 72 h
[10] = molecular target: Tyrosine-protein kinase ABL1 (Homo sapiens, UniProt P00519); experiment: Binding affinity to non phosphorylated wild type ABL1 (unknown origin) after 1 hr
K562 [11] = experiment: Antitumor activity against human K562 cells xenografted in mouse assessed as decrease in tumor recurrence at 5 to 10 mg/kg, po qd for 20 days; format: functional, organism-based
Cytochrome P450 3A4 = Cytochrome P450 3A4 (Homo sapiens, UniProt P08684); experiment: Inhibition of human recombinant CYP3A4 at 30 uM after 30 mins; format: ADME; details: recombinant enzyme, 0.5 h
Cytochrome P450 3A4, sequence (P08684 whole entry): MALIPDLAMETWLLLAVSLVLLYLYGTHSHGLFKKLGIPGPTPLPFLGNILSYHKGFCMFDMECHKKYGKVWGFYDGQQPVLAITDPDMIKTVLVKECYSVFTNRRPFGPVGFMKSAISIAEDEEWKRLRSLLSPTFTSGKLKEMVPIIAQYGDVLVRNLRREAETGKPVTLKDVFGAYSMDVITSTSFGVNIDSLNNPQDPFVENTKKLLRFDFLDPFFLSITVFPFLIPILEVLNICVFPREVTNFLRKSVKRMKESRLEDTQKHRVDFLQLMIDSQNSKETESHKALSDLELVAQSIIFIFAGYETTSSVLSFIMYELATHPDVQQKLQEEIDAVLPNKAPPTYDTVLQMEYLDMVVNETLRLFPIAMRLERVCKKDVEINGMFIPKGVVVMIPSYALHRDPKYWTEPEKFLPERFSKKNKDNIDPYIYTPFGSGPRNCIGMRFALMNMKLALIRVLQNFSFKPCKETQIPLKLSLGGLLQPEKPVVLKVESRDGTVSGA

BaF3 [12] = experiment: Antitumor activity against mouse BA/F3 cells expressing BCR-ABL T315I mutant allografted in SCID mouse assessed as induction of tumor regression at 20 mg/kg/day, po qd for 14 days; format: functional, organism-based
Procedure, shortened: (§2)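 Ba/F3 cells stably expressing Bcr-Abl (wild type or mutant) were grown in RPMI 1640 with 10% FBS and no IL-3, then suspended in saline (2.5 × 10^7 cells/mL) and given as 0.2 mL s.c. in the right flank. Groups were randomised at 100−200 mm3. Once-daily oral gavage for 14 days in DMSO/Cremophor/ethanol/saline vehicle; reference imatinib 50 or 100 mg/kg/day. Volume L × W²/2 every 2 days; n = 10; t test versus vehicle.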

[13] = Cytotoxicity against mouse BA/F3 cells assessed as growth inhibition after 72 hrs by CCK-8 assay; details: BaF3, 72 h
BaF3 [14] = experiment: Antitumor activity against mouse BA/F3 cells expressing wild type BCR-ABL allografted in SCID mouse assessed as inhibition of tumor growth at 1 mg/kg/day, po qd for 14 days; format: functional, organism-based; procedure, shortened: as §2
[15] = Tmax in rat at 25 mg/kg, po; format: ADME, organism-based; parameters: dose 25 mg/kg, route oral; details: in vivo; procedure, shortened: as §1
BaF3 [16] = experiment: Antitumor activity against mouse BA/F3 cells expressing BCR-ABL E255K mutant allografted in po dosed SCID mouse assessed as reduction of hepatosplenomegaly administered qd for 14 days; format: functional, organism-based
cells [17] = details: Mus musculus, BaF3, 72 h; remark: listed apart in the source
BaF3 [18] = experiment: Antitumor activity against mouse BA/F3 cells expressing wild type BCR-ABL allografted in SCID mouse assessed as induction of tumor regression at 5 mg/kg/day, po qd for 14 days; format: functional, organism-based; procedure, shortened: as §2
[19] = Clearance in rat at 25 mg/kg, po; format: ADME, organism-based; parameters: dose 25 mg/kg, route oral; details: in vivo; procedure, shortened: as §1
[20] = molecular target: Tyrosine-protein kinase ABL1 (Homo sapiens, UniProt P00519, H396P); experiment: Binding affinity to non phosphorylated ABL1 H396P mutant (unknown origin) after 1 hr
[21] = molecular target: Epithelial discoidin domain-containing receptor 1 (Homo sapiens) (UniProt Q08345); experiment: Binding affinity to DDR1 (unknown origin) at 10 nM after 2 hrs by FRET assay
Epithelial discoidin domain-containing receptor 1 (Homo sapiens), sequence (Q08345 whole entry, the tested form may be a part): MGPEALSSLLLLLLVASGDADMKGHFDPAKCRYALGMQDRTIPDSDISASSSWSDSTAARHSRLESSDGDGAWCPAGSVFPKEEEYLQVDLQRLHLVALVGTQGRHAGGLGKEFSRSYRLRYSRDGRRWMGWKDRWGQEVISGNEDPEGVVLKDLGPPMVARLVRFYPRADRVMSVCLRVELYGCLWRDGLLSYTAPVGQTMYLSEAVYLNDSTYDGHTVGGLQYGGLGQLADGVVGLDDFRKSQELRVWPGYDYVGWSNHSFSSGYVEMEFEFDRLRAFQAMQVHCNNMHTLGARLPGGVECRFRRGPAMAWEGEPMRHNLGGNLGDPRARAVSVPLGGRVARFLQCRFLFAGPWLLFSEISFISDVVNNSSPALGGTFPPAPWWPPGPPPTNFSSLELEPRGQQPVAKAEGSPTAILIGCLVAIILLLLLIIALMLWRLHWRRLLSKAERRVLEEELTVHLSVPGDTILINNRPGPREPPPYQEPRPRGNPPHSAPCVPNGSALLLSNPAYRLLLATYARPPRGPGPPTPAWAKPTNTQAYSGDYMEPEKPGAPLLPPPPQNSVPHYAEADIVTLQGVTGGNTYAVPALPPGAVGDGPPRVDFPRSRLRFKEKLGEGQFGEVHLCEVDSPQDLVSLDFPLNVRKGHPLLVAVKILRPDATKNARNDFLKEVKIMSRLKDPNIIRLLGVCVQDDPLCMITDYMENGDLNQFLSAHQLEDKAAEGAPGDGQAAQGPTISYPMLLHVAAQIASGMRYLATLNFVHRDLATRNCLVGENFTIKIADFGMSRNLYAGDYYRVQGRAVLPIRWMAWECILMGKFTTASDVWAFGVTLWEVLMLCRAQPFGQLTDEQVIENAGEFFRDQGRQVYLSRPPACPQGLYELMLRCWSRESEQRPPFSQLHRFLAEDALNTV

[22] = Cytotoxicity against mouse BA/F3 cells expressing BCR-ABL F317V mutant assessed as growth inhibition after 72 hrs by CCK-8 assay; details: BaF3, 72 h
[23] = Cytotoxicity against mouse BA/F3 cells expressing BCR-ABL Y253F mutant assessed as growth inhibition after 72 hrs by CCK-8 assay; details: BaF3, 72 h
K562 [24] = experiment: Antitumor activity against human K562 cells xenografted in mouse assessed as inhibition of tumor growth at 1 mg/kg, po qd for 14 days; format: functional; details: K562, 336 h, read-out: TGI
Procedure, shortened: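 K562 cells in normal saline (2.5 × 10^7 cells/mL, 0.2 mL) injected subcutaneously into right flank; mice randomized when mean tumor volume reached 100−200 mm3. Dosing once daily by oral gavage for 14 consecutive days in 1% DMSO, 22.5% Cremophor, 7.5% ethanol, 69% saline. Tumor volume (L × W2/2) and body weight every 2 days; n = 10/group; unpaired Student's t test vs vehicle.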

[25] = Plasma concentration in rat after 24 hrs; format: ADME; procedure, shortened: as §1
[26] = Cytotoxicity against mouse BA/F3 cells expressing BCR-ABL F317L mutant assessed as growth inhibition after 72 hrs by CCK-8 assay; details: BaF3, 72 h
K562 [27] = experiment: Antitumor activity against human K562 cells xenografted in mouse assessed as eradication of tumor at 5 to 10 mg/kg, po qd for 6 days; format: functional, organism-based
BaF3 [28] = experiment: Antitumor activity against mouse BA/F3 cells expressing BCR-ABL T315I mutant allografted in SCID mouse assessed as complete suppression of cell proliferation at 20 mg/kg/day, po qd for 10 days; format: functional, organism-based
Procedure, shortened: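 Ba/F3 Bcr-Abl T315I cells stably carrying firefly luciferase, in saline, were injected i.v. into SCID nude mice (2 × 10^6 cells/0.1 mL). Imaging began 5−7 days later: i.p. D-luciferin, halothane anaesthesia, images after 5 min. Mice were randomised by signal and dosed by oral gavage once daily for 10 days (5, 10, 20 mg/kg/day; imatinib 100 mg/kg; vehicle). Luminescence was quantified; survival by Kaplan−Meier with log-rank test.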

[29] = molecular target: Tyrosine-protein kinase ABL1 (Homo sapiens, UniProt P00519, T315I); format: cell-based

In the case of `Cc1ccc(C(=O)Nc2ccc(CN3CCN(C)CC3)c(C(F)(F)F)c2)cc1C#Cc1cnc2[nH]ncc2c1` [OLVEREMBATINIB], the IC50 [1] is reported as 1 nM, the IC50 [2] is reported as 0.27 nM and the IC50 (K562 [3]) is reported as 0.2 nM. For the same compound, the Vd [4] was 13.7 L/kg, the Activity [5] was “inactive” and the Ratio (Caco-2) was 0.9. For the same compound, the IC50 [6] was 8.1 nM, the MRT [7] was 17.9 h and the Activity [8] was “inactive”. The IC50 (cells [9]) was 7.1 nM, the Kd [10] was 0.32 nM and the Activity (K562 [11]) was “Active”. For the same compound, the “inhibition (INH)” value (Cytochrome P450 3A4) was “Not Active”, the Activity (BaF3 [12]) was “Active” and the IC50 [13] was 170 nM. The TGI (BaF3 [14]) was “Active”, the Tmax [15] was 4 h and the Activity (BaF3 [16]) was “Active”. The IC50 (cells [17]) was 6 nM, the Activity (BaF3 [18]) was “Active” and the CL/F [19] was 3.6 L/h/kg. For the same compound, the Kd [20] was 0.18 nM, the Activity [21] was “inactive” and the IC50 [22] was 4 nM. For the same compound, the IC50 [23] was 11 nM, the inhibition in vivo at 1 mg/kg (K562 [24]) was 68.3% and the concentration at 24 h [25] was 0.169 µM. The IC50 [26] was 2.7 nM, the Activity (K562 [27]) was “Active” and the Activity (BaF3 [28]) was “Active”. For the same compound, the IC50 [29] was 0.68 nM.
